Data from ChEMBL document CHEMBL2021842, “COMPARE analysis of the toxicity of an iminoquinone derivative of the imidazo[5,4-f]benzimidazoles with NAD(P)H:quinone oxidoreductase 1 (NQO1) activity and computational docking of quinones as NQO1 substrates” (Bioorg Med Chem, 2012).

Assays:
[1] = system: OVCAR-4; experiment: Growth inhibition of human OVCAR4 cells assessed as cell growth at 10 uM relative to untreated control; assay type: functional; conditions: read-out: Activity
Outline: (§1)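 First stage of the NCI DTP 60 human tumour cell-line screen. Cells were exposed to a single dose of 10 µM. Output is reported as growth % relative to control.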

[2] = system: NCI-H226; experiment: Growth inhibition of human NCI-H226 cells assessed as cell growth at 10 uM relative to untreated control; assay type: functional; conditions: read-out: Activity; outline: as §1
[3] = system: MCF7; experiment: Growth inhibition of human MCF7 cells assessed as cell growth at 10 uM relative to untreated control; assay type: functional; conditions: read-out: Activity; outline: as §1
[4] = Growth inhibition of human Hs 578T cells assessed as cell growth at 10 uM relative to untreated control; assay type: functional; conditions: read-out: Activity
Outline: (§2)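 NCI DTP 60-cell-line screen, first stage: a single 10 µM dose of compound given to the human tumour panel. Result reported as percent growth relative to control, on a mean growth graph.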

[5] = Cytotoxicity against human GM00637 cells assessed as reduction in mean cell viability after 72 hrs by MTT assay; assay type: cell-based; conditions: GM00637, 72 h
Outline: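 SV40-transformed normal skin fibroblasts (GM00637) in MEM Eagle–Earle BSS with 15% heat-inactivated FBS, 2 mM L-glutamine, 2× amino acids and vitamins. Seeded at 10,000 cells/well and left 24 h to adhere. Ethanol-delivered compound (1% final) for 72 h at 37 °C, 5% CO₂. MTT formazan in DMSO read at 550/690 nm. Viability relative to vehicle; IC₅₀ by nonlinear regression.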

[6] = system: A498; experiment: Growth inhibition of human A498 cells assessed as cell growth at 10 uM relative to untreated control; assay type: functional; conditions: read-out: Activity; outline: as §2
[7] = system: MDA-MB-468; experiment: Growth inhibition of human MDA-MB-468 cells assessed as cell growth at 10 uM relative to untreated control; assay type: functional; conditions: read-out: Activity; outline: as §1
[8] = system: UACC-62; experiment: Growth inhibition of human UACC62 cells assessed as cell growth at 10 uM relative to untreated control; assay type: functional; conditions: read-out: Activity
Outline: (§3)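 This is the first stage of the NCI DTP 60-human-tumour-cell-line screen, covering nine tissue types. Cells receive a single dose of the test compound, and the output is reported as mean growth %.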

[9] = system: PC-3; experiment: Growth inhibition of human PC3 cells assessed as cell growth at 10 uM relative to untreated control; assay type: functional; conditions: read-out: Activity; outline: as §1
[10] = system: DU-145; experiment: Cytotoxicity against human DU145 cells assessed as reduction in mean cell viability after 72 hrs by MTT assay; assay type: functional, cell-based; conditions: DU-145, 72 h
Outline: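 DU-145 prostate cells in RPMI-1640 with 10% heat-inactivated FBS, penicillin–streptomycin and 2 mM L-glutamine. Seeded at 2000 cells/well and left 24 h to adhere. Compound added in ethanol (1% final) for 72 h at 37 °C, 5% CO₂, with ethanol-only controls. Formazan dissolved in DMSO and read at 550 nm (690 nm reference). IC₅₀ derived by nonlinear regression of viability versus vehicle.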

[11] = system: HCT-116; experiment: Growth inhibition of human HCT116 cells assessed as cell growth at 10 uM relative to untreated control; assay type: functional; conditions: read-out: Activity; outline: as §2
[12] = system: DU-145; experiment: Growth inhibition of human DU145 cells assessed as cell growth at 10 uM relative to untreated control; assay type: functional; conditions: read-out: Activity; outline: as §2
[13] = system: SK-MEL-5; experiment: Growth inhibition of human SK-MEL-5 cells assessed as cell growth at 10 uM relative to untreated control; assay type: functional; conditions: read-out: Activity; outline: as §1
[14] = system: EKVX; experiment: Growth inhibition of human EKVX cells assessed as cell growth at 10 uM relative to untreated control; assay type: functional; conditions: read-out: Activity; outline: as §2
[15] = system: CAKI-1; experiment: Growth inhibition of human Caki1 cells assessed as cell growth at 10 uM relative to untreated control; assay type: functional; conditions: read-out: Activity; outline: as §2
[16] = system: U-251; experiment: Growth inhibition of human U251 cells assessed as cell growth at 10 uM relative to untreated control; assay type: functional; conditions: read-out: Activity; outline: as §3
[17] = system: MDA-MB-435; experiment: Growth inhibition of human MDA-MB-435 cells assessed as cell growth at 10 uM relative to untreated control; assay type: functional; conditions: read-out: Activity; outline: as §1
[18] = system: HL-60(TB); experiment: Growth inhibition of human HL-60(TB) cells assessed as cell growth at 10 uM relative to untreated control; assay type: functional; conditions: read-out: Activity
Outline: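 NCI DTP NCI-60 screen, first stage: a single dose applied to 60 human tumour cell lines from nine tissue types. Output is reported as growth %.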

[19] = system: T47D; experiment: Growth inhibition of human T47D cells assessed as cell growth at 10 uM relative to untreated control; assay type: functional; conditions: read-out: Activity; outline: as §3
[20] = system: SN12C; experiment: Growth inhibition of human SN12C cells assessed as cell growth at 10 uM relative to untreated control; assay type: functional; conditions: read-out: Activity; outline: as §3
[21] = system: NCI-H23; experiment: Growth inhibition of human NCI-H23 cells assessed as cell growth at 10 uM relative to untreated control; assay type: functional; conditions: read-out: Activity; outline: as §1
[22] = system: NCI-H522; experiment: Growth inhibition of human NCI-H522 cells assessed as cell growth at 10 uM relative to untreated control; assay type: functional; conditions: read-out: Activity; outline: as §1
[23] = system: SW-620; experiment: Growth inhibition of human SW620 cells assessed as cell growth at 10 uM relative to untreated control; assay type: functional; conditions: read-out: Activity; outline: as §3
[24] = system: M14; experiment: Growth inhibition of human M14 cells assessed as cell growth at 10 uM relative to untreated control; assay type: functional; conditions: read-out: Activity; outline: as §2
[25] = system: ACHN; experiment: Growth inhibition of human ACHN cells assessed as cell growth at 10 uM relative to untreated control; assay type: functional; conditions: read-out: Activity; outline: as §2
[26] = system: K562; experiment: Growth inhibition of human K562 cells assessed as cell growth at 10 uM relative to untreated control; assay type: functional; conditions: read-out: Activity; outline: as §2
[27] = system: 786-0; experiment: Growth inhibition of human 786-0 cells assessed as cell growth at 10 uM relative to untreated control; assay type: functional; conditions: read-out: Activity; outline: as §2
[28] = Growth inhibition of human […] cells assessed as cell growth at 10 uM relative to untreated control; assay type: functional; conditions: read-out: Activity; outline: as §1
[29] = system: HOP-62; experiment: Growth inhibition of human HOP62 cells assessed as cell growth at 10 uM relative to untreated control; assay type: functional; conditions: read-out: Activity; outline: as §2
[30] = system: UACC-257; experiment: Growth inhibition of human UACC257 cells assessed as cell growth at 10 uM relative to untreated control; assay type: functional; conditions: read-out: Activity; outline: as §3
[31] = system: A549; experiment: Growth inhibition of human A549 cells assessed as cell growth at 10 uM relative to untreated control; assay type: functional; conditions: read-out: Activity; outline: as §2
[32] = system: OVCAR-8; experiment: Growth inhibition of human OVCAR8 cells assessed as cell growth at 10 uM relative to untreated control; assay type: functional; conditions: read-out: Activity; outline: as §1
[33] = system: LOX IMVI; experiment: Growth inhibition of human LOXIMVI cells assessed as cell growth at 10 uM relative to untreated control; assay type: functional; conditions: read-out: Activity; outline: as §2
[34] = system: NCI/ADR-RES; experiment: Growth inhibition of human NCI/ADR-RES cells assessed as cell growth at 10 uM relative to untreated control; assay type: functional; conditions: read-out: Activity; outline: as §1
[35] = system: HeLa; experiment: Cytotoxicity against human HeLa cells assessed as reduction in mean cell viability after 72 hrs by MTT assay; assay type: functional, cell-based
Outline: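 HeLa-CCL-2 cells in DMEM with 10% heat-inactivated FBS, 2 mM L-glutamine and nonessential amino acids. Plated at 1000 cells/well with 24 h adherence. Treated in ethanol (1% final) for 72 h at 37 °C under 5% CO₂, with ethanol controls. Absorbance of DMSO-dissolved formazan at 550 nm, 690 nm reference. IC₅₀ by nonlinear regression of percent viability.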

[36] = system: SR; experiment: Growth inhibition of human SR cells assessed as cell growth at 10 uM relative to untreated control; assay type: functional; conditions: read-out: Activity; outline: as §3

Row | Compound | growth at 10 µM [1] | growth at 10 µM [2] | growth at 10 µM [3] | growth at 10 µM [4] | IC50 [5] | growth at 10 µM [6] | growth at 10 µM [7] | growth at 10 µM [8] | growth at 10 µM [9] | IC50 [10] | growth at 10 µM [11] | growth at 10 µM [12] | growth at 10 µM [13] | growth at 10 µM [14] | growth at 10 µM [15] | growth at 10 µM [16] | growth at 10 µM [17] | growth at 10 µM [18] | growth at 10 µM [19] | growth at 10 µM [20] | other results
1 | N=C1c2nc3n(c2C(=O)c2nc4n(c21)CCCC4)CCCC3 | 96.2% | 57.1% | -6.98% | -28.6% | 3630 nM | 52% | 68.1% | -85.1% | 90.5% | 300 nM | 65.8% | -93.9% | -98% | 95.6% | 88.8% | 50.6% | -82.5% | 96.3% | 71.9% | -86.1% | growth at 10 µM [21]: -70.4%; growth at 10 µM [22]: 10.5%; growth at 10 µM [23]: 23.7%; growth at 10 µM [24]: -95.6%; growth at 10 µM [25]: 69.4%; growth at 10 µM [26]: 81.4%; growth at 10 µM [27]: 89%; growth at 10 µM [28]: 82.2%; growth at 10 µM [29]: 52.3%; growth at 10 µM [30]: -6.6%; growth at 10 µM [31]: -30.6%; growth at 10 µM [32]: 91.5%; growth at 10 µM [33]: -68%; growth at 10 µM [34]: 85.7%; IC50 [35]: 1550 nM; growth at 10 µM [36]: 69.5%
2 | O=C1c2nc3n(c2C(=O)c2nc4n(c21)CCCC4)CCCC3 | 100% | 111% | 101% | 102% | > 5000 nM | 99.9% | 95.6% | 99.8% | 102% | 1990 nM | 96.8% | 101% | 87.6% | 99.9% | 90.7% | 97.5% | 105% | 107% | 99.3% | 99.6% | growth at 10 µM [21]: 100%; growth at 10 µM [22]: 92.3%; growth at 10 µM [23]: 104%; growth at 10 µM [24]: 108%; growth at 10 µM [25]: 99%; growth at 10 µM [26]: 107%; growth at 10 µM [27]: 111%; growth at 10 µM [28]: 97.6%; growth at 10 µM [29]: 112%; growth at 10 µM [30]: 96.9%; growth at 10 µM [31]: 99.7%; growth at 10 µM [32]: 103%; growth at 10 µM [33]: 96.1%; growth at 10 µM [34]: 103%; IC50 [35]: 1670 nM; growth at 10 µM [36]: 101%
